According to BindingDB's records for doi:10.1021/jm9003297 (University of Bonn, 2009):

Assays:
P2Y purinoceptor 12 = P2Y purinoceptor 12 (Homo sapiens, UniProt Q9H244); experiment: Displacement of [3H]PSB0413 from human platelet P2Y12 receptor
Outline: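 Membranes from outdated human blood-bank platelets (4-5 days post-donation), washed, centrifuged, homogenized, stored at -80 °C. 100 µg protein incubated with 5 nM [³H]PSB-0413 in 50 mM Tris-HCl pH 7.4 for 1 h at rt, then filtered over GF/B. Nonspecific binding with 1 mM ADP. Screen at 10 µM. Ki from curves of 6-7 concentrations over 3 log units. At least three experiments in triplicate.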

[1] = Displacement of [3H]DPCPX from human adenosine A1 receptor expressed in CHO cells assessed as ratio of IC50 in presence of GTP to absence of GTP by GTP shift assay

Chain of P2Y purinoceptor 12 (Q9H244 whole entry): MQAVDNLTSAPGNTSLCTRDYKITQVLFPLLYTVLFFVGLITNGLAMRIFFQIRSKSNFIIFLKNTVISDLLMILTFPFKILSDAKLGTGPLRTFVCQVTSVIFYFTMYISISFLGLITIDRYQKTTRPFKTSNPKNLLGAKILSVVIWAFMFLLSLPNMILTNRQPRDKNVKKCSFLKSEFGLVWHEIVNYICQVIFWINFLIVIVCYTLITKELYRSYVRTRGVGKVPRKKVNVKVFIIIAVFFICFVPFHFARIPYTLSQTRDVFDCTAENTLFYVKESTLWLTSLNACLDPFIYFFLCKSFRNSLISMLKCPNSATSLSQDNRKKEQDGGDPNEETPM

In the case of `CN(C)[C@@H]1C(=O)C(C(N)=O)C(=O)[C@@]2(O)C(=O)C3C(=O)c4c(O)cccc4[C@@](C)(O)[C@H]3C[C@@H]12` (stereo partly drawn) [Achromycin], the Ki (P2Y purinoceptor 12) is reported as over 10 µM.

With `Nc1c(S(=O)(=O)O)cc(Nc2ccc(Nc3ncccn3)c(S(=O)(=O)O)c2)c2c1C(=O)c1ccccc1C2=O` [Disodium 1-amino-4-[4-([1,3]diazine-2-ylamino)-3-sulfophenylamino]-9,10-dioxo-9,10-dihydroanthracene-2-sulfonate] the IC50 [1] was 0.76 µM.

For `CN(C)[C@@H]1C(=O)C(C(N)=O)C(=O)[C@@]2(O)C(=O)C3C(=O)c4c(O)ccc(Cl)c4[C@@](C)(O)[C@H]3C[C@@H]12` (stereo partly drawn), the Ki (P2Y purinoceptor 12) was over 10 µM.
